For 97 compounds, cytotoxicity results are on record in ChEMBL document CHEMBL4513216, “Probing the Open Global Health Chemical Diversity Library for Multistage-Active Starting Points for Next-Generation Antimalarials” (ACS Infect Dis, 2020).

This data set in a line: Toxicity liver stage against HepG2, at 10uM. It counts as cell-based. On the set-up: test concentration 10 uM, cell line HepG2-A16-CD81EGFP. To be noted: human, HepG2-A16-CD81EGFP cells; read-out: INHIBITION
A digest of the protocol: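 Uninfected HepG2-A16-CD81EGFP cells, 3 × 10^3 per well, 1536-well, plated on prespotted compound at 10 μM final, parasite-free screening media added to match infected plates; puromycin 10 μM positive, DMSO 0.5% negative; run in parallel with 48 h PbLuc assay at 37 °C, 5% CO2; viability by CellTiter-Glo luminescence, normalized to controls.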
As to `Cc1csc(NCC(=O)c2c[nH]c3ccccc23)n1`, the cytotoxicity at 10 µM amounted to 22.4%. Next, `CS(=O)(=O)NCC1CCCCN1C(=O)c1csc(-c2ccsc2)n1` (configuration not stated): -5.89%. In the case of `COc1cccc(-c2nc(C)c(C(=O)N[C@@H](CC(C)C)C(=O)O)s2)c1` it was 4.21%; in that of `O=C(NCC1CCCO1)c1cc(-c2ccc3c(c2)CCO3)n[nH]1` (configuration not stated), -8.13%; in that of `CCc1c(C)nc(-n2nc(-c3cccs3)cc2N)[nH]c1=O`, -4.47%.

As to `CN(C)C(CNC(=O)NCCOc1ccccc1)c1ccco1` (configuration not stated), the cytotoxicity at 10 µM is -6.2%. Next, `CC(=O)OC1CN(c2nc3c(C(F)(F)F)cccc3s2)C1`: -5.17%; `CN1CCN(C(=O)c2n[nH]c3c2CN(Cc2nccs2)CC3)CC1`: -144%; `CC1CCc2nc(O)c(C(=O)NCc3ccccn3)cc2C1` (configuration not stated): -2.99%. In the case of `O=c1c2cnc(N3CCCC3)nc2ccn1-c1cccc(F)c1` it was 3.36%. In the case of `O=C(NCCCO)c1nc(-c2ccc3cc[nH]c3c2)no1` it was 4.28%; in that of `Cc1nc2c(Nc3ccc(C#N)cc3)nc(N)nc2n1C`, 1.88%. In the case of `Cc1ccc(NC(=O)c2cccc(N(C)C)c2)nc1`, the cytotoxicity at 10 µM turned out to be 8.77%.

In the case of `CCOCCC(=O)NC(c1noc(C)n1)c1ccccc1F` (configuration not stated), the cytotoxicity at 10 µM was 0.101%. Next, `CSCCC(=O)N1CCN(CC(C)(C)O)CC1`: -5.85%; `CN1CCc2ccc(NCc3cccs3)cc2C1=O`: -4.72%. With `NC(=O)CSc1ccccc1NCc1nc(C2CC2)no1`, the cytotoxicity at 10 µM worked out at 1.12%. In the case of `CN(CCCNC(=O)c1cccc(OCC(N)=O)c1)CC(F)(F)F` it was -10.4%; in that of `O=C(c1ccc(NCc2ccco2)nc1)N1CCc2ccccc21`, -4.6%; in that of `CC(C)(C)n1ncc2c(=O)[nH]c(N3CCN(CCO)CC3)nc21`, -13.3%. In the case of `CC(C)C(O)CNC(=O)Nc1cccc(-c2nccs2)c1` (configuration not stated) it was -5.5%; in that of `CCOCCOC(C)C(=O)Nc1ccc2[nH]c(C)cc2c1` (configuration not stated), 5.35%; in that of `O=C(Nc1cnn(-c2ccccc2Cl)c1)N[C@@H]1C=C[C@H](CO)C1`, 0.836%.

For the compound `NC(=O)CC1CCN(C(=O)c2csc(-c3ccccc3F)n2)CC1`, the cytotoxicity at 10 µM is -1.29%. In the case of `COCCN1CCN(CC(O)c2cc(OC)ccc2OC)CC1` (configuration not stated) it was 3%; in that of `N#Cc1ccc(N2CCCC2Cn2cncn2)nc1` (configuration not stated), 6.05%; in that of `CS(=O)(=O)NCCNC(=O)NC1(c2ccc(F)cc2)CCCC1`, -1.44%. Next, `Cc1ccccc1OCCSc1nnc(CC2CCS(=O)(=O)C2)n1C` (configuration not stated): 1.27%; `CC1CCN(C(=O)Cn2cc(I)cn2)CC1`: 2.19%. Next, `CCN1CCC(NC(=O)Cn2cc(C)c3ccccc32)CC1`: -1.74%; `Cc1cn(CC(=O)NC2CCC3(CC2)OCCO3)c2ccccc12`: -1.21%. Consider `CN(Cc1ccc(Cl)s1)C(=O)c1ccccc1OCC(N)=O`, for which the cytotoxicity at 10 µM was -9.2%. Turning to `COC(=O)c1ccc(N2CCC(C(O)c3ccccc3)CC2)nn1` (configuration not stated), the cytotoxicity at 10 µM was 1.68%. In the case of `Cn1cccc(NC(=O)COc2ccc(Br)cc2)c1=O` it was 8.35%; in that of `CC(C)C(=O)NCCCNC(=O)Nc1cc(-c2ccccc2)ns1`, 20.3%.

On to `CC(C)C(C)N(C(=O)c1cc2c([nH]c1=O)CCCC2=O)C1CC1` (configuration not stated), for which the cytotoxicity at 10 µM is -3.45%. In the case of `CC(=O)N(C)CCc1nc(-c2cc(C(N)=O)co2)cs1` it was -4.99%; in that of `Cc1ccc(OCC(O)COC2CCOCC2)c(Br)c1` (configuration not stated), -4.66%; in that of `Cc1ccc(-c2nn3c(nc2=O)-c2ccccc2NC3C(=O)O)cc1C` (configuration not stated), 19.3%.

`O=C(N1CCC(O)(C(F)(F)F)C1)C1(c2cccc(Cl)c2)CC1` (configuration not stated): the cytotoxicity at 10 µM was -2.72%. In the case of `CC(Cn1cccn1)NCc1csc(-c2ccccc2)n1` (configuration not stated) it was -13.4%; in that of `Cc1ccsc1[C@@H]1CCN(C(=O)CCCn2cncn2)C[C@H]1O`, -6.91%; in that of `CCc1nc(N2CCC3(CC2)CC(=O)N(Cc2ccc(Cl)cc2)C3)no1`, 4.48%. Next, `CC(C)c1nnc(N2C[C@@H](CN(C)CCO)[C@@H](CO)C2)s1`: -2.48%; `Cc1nn2cc(CCNC(=O)c3cc(C(C)C)no3)nc2s1`: -4.8%; `CCCc1nnc(N(C)CC2CCN(CC(C)C)CC2)o1`: 6.05%. Next, `Cc1ncsc1CCC(=O)N1CCN(CCn2cncn2)CC1`: 3.21%.

For the compound `CN(C)C1CCN(C(=O)c2cccc(S(=O)(=O)NCC3(C)COC3)c2)C1` (configuration not stated), the cytotoxicity at 10 µM was -9.22%. Next, `Cc1ccsc1CCNC(C)C(=O)NC1CCCC1` (configuration not stated): -4.44%; `O=C1CCCN1CCc1noc(-c2ccsc2)n1`: 8.35%.

For the compound `CN1CSC[C@H]1C(=O)N1CCN(Cc2cccc(F)c2)CC1`, the cytotoxicity at 10 µM is -6.92%. Next, `COCC[C@]1(O)CCN(C(=O)CCc2cnn(C)c2)C[C@H]1C`: 1.72%; `CC(C)CC(NC(=O)c1cc(-c2cccn2C)n[nH]1)c1ncnn1C` (configuration not stated): -3.08%; `CC(C)NC(=O)Nc1ccc(-c2nc3c([nH]2)CCNC3)cc1`: -3.5%. Next, `CC(C)NC(=O)CNC(C)COc1ccccc1` (configuration not stated): -5.66%; `CCC(CNC(=O)c1cc(CC(C)C)nn1C)N(C)CC` (configuration not stated): -5.99%; `Cc1ccc(C)c2c1NC(=O)C2CC(=O)O` (configuration not stated): 28.4%. Next, `CSc1ccc(CN2CCn3nc(CNC(C)=O)cc3C2)cc1`: 17.4%.

As to `COc1ccccc1[C@@H]1CN(CC2CCC2)C[C@H]1C(=O)O`, the cytotoxicity at 10 µM was -1.02%. With `CSc1ccc2c(C)cc(N[C@@H](C)CO)nc2c1`, the cytotoxicity at 10 µM was -1.07%.

On to `COCC1CCN(C(=O)c2cc(-c3ccco3)nc3c(Cl)cccc23)C1` (configuration not stated), for which the cytotoxicity at 10 µM was found to be 1.12%.

On to `CCn1c(Cn2ccnc2)nnc1C1CCN(Cc2ccc(C)o2)CC1`, for which the cytotoxicity at 10 µM was -2.28%. Turning to `CC(C)(O)CCc1cccc(C(=O)N2CCC3(CCO3)CC2)c1`, the cytotoxicity at 10 µM was -0.864%.

For the compound `CNCc1n[nH]c(=O)n1-c1ccccc1Oc1ccccc1`, the cytotoxicity at 10 µM was -4.88%. In the case of `CC(=O)c1ccc(F)cc1-c1cc(NCCO)nc2[nH]ccc12` it was -5.72%; in that of `CN(Cc1n[nH]c2c1CCCCC2)C(=O)c1cc(-c2cccn2C)n[nH]1`, 3.02%.

For `Nc1nc2c(c(NCc3nc(-c4ccncc4)n[nH]3)n1)CCCC2`, the cytotoxicity at 10 µM was -0.0554%. In the case of `CCN(C)CC(C)Cn1cnc(-c2ccccc2)c1-c1cncn1CC` (configuration not stated) it was 1.33%.

As to `CCn1c(C)nnc1SCCNC(=O)CC1CCc2ccccc21` (configuration not stated), the cytotoxicity at 10 µM was -1.26%. In the case of `CN(c1ccc(-c2nc(C3CC3)no2)cn1)C1CCOCC1` it was -10.8%. For the compound `O=c1c2cccc(C(F)(F)F)c2ncn1CCN1CCNCC1`, the cytotoxicity at 10 µM was -3.21%. As for `Cc1ccc(CSc2nc(N)cc(NCC(=O)N3CCNCC3)n2)cc1`, the cytotoxicity at 10 µM is -4.62%.

As to `CC(C)Cn1cncc1-c1nc2c([nH]1)CC(C)(C)CNC2=O`, the cytotoxicity at 10 µM is -1.41%. In the case of `COCCN1CC2(CCCN(c3ncnc4[nH]cnc34)C2)CCC1=O` (configuration not stated) it was -3.68%; in that of `CNc1ncc(CN(C)Cc2cc3n(n2)CCNC3)cn1`, -5.71%. Next, `COc1cccc2c(=O)n(CCN3CCNCC3)cnc12`: 0.623%; `Cc1ccc2nc(-c3nc4c([nH]3)CCCNC4=O)cn2c1`: 4.42%; `CCOCCCn1c(NC(=O)c2cnc(C)cn2)nc2ccccc21`: -18.7%. Consider `CN(C)CC1CN(Cc2nnc(C(C)(C)C)o2)CCO1` (configuration not stated), for which the cytotoxicity at 10 µM is -4.17%.

In the case of `Cc1cnn(CC2CN(CC(=O)Nc3cc(C)no3)CCO2)c1` (configuration not stated), the cytotoxicity at 10 µM was -6.13%. As to `Cn1cc(-c2nc(CN3CCCCC3Cn3cncn3)cs2)cn1` (configuration not stated), the cytotoxicity at 10 µM is -17.4%. Next, `Cc1ccc(-c2ncc(C(=O)NCCNC(=O)C3CC3)s2)c(C)c1`: -23.8%. In the case of `CCOc1ccc(C(=O)N2CCCC2c2c(C)nn(C)c2OC)cn1` (configuration not stated), the cytotoxicity at 10 µM was 2.63%. In the case of `Cc1ccc(N2CCCC(NCc3c(C)noc3C)C2)nn1` (configuration not stated) it was -5.88%; in that of `O=C(c1cc(F)ccc1F)C1CCN(C(=O)c2ccco2)CC1`, 3.15%; in that of `Cc1nc(CN2CCCC(N(C)Cc3nc(CC(C)C)no3)C2)no1` (configuration not stated), 5.35%. With `O=C(c1ccccn1)N1CCOC2(COCCN(Cc3cc[nH]n3)C2)C1` (configuration not stated), the cytotoxicity at 10 µM amounted to 0.0227%. In the case of `Cc1nc(COC[C@@H]2CC[C@H]3[C@H](CCN3c3ccccn3)O2)cs1` it was 4.06%. Next, `CC1c2ncc(CNC(=O)C3CC3)n2CCN1Cc1ccccn1` (configuration not stated): 8.18%; `CCN1CC[C@@]2(C(=O)N(C)C)CCN(S(=O)(=O)c3ccccc3)CC[C@@H]12`: 1.26%. Next, `Cc1cccc(CN2CCc3ncnc(N4CCN(C)CC4)c3CC2)n1`: -145%.

Turning to `COCc1nn(CC2CC2)c2c1CN(Cc1cncn1C)CC2`, the cytotoxicity at 10 µM came to 3.94%. As for `COc1cccc(C=CCCN2CCN(S(C)(=O)=O)CC2)c1`, the cytotoxicity at 10 µM is -1.62%. In the case of `CC(=O)c1ccc(C(=O)N2C[C@H]3CC[C@@H](C2)N(CC2CCC2)C3)s1` it was -5.79%.

For `CN1C(=O)[C@@H]2CC[C@H]1CN(C(=O)c1nnc3n1CCCCC3)C2`, the cytotoxicity at 10 µM is -6.34%. In the case of `CN(C)C(c1ccccn1)C1CCC(CNC(=O)C2CC2)CC1` (configuration not stated) it was 6.6%; in that of `COCCN1C(=O)[C@@H]2CC[C@H]1CN(C(=O)COc1ccc(F)c(Cl)c1)C2`, -0.447%.
